Legend:
Type in all cases: ADME, organism-based
[1] = Volume of distribution at steady state in MRP2 knockout Sprague-Dawley rat at 1 mg/kg, iv by LC-MS/MS analysis; design: dose 1 mg/kg, route intravenous; conditions: in vivo, read-out: Vdss
In short: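 Male Sprague-Dawley rats (knockout or wild type matched for age and weight), femoral artery and vein cannulated, at least 2 days recovery. Crossover design: IV bolus 1 mg/kg on day 0 (saline with 0.2 M equivalents HCl), oral gavage 10 mg/kg on day 3 (water with 0.2 M equivalents HCl). Arterial plasma sampled to 24 h (Mdr1a oral arm to 4 h). Analysed by LC-MS/MS and noncompartmental analysis.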

[2] = Drug excretion in bile duct-cannulated wild-type Sprague-Dawley rat bile at 1 mg/kg, iv up to 24 hrs; design: dose 1 mg/kg, route intravenous; conditions: read-out: Drug excretion
In short: (§1)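 Male Sprague-Dawley rats with bile-duct and femoral cannulation, housed in metabolism cages. Given an IV bolus of 1 mg/kg in 2 ml/kg 50% Cremophor EL in ethanol. Urine, bile and feces collected in toto 0–24 h, with cage wash at 24 h. Amounts quantified by LC-MS/MS and expressed as % of dose; n=6–12.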

[3] = Drug excretion in bile duct-cannulated wild-type Sprague-Dawley rat feces at 1 mg/kg, iv up to 24 hrs; design: dose 1 mg/kg, route intravenous; conditions: faeces, read-out: Drug excretion; in short: as §1
[4] = Drug excretion in bile duct-cannulated MDR1A knockout Sprague-Dawley rat feces at 1 mg/kg, iv up to 24 hrs; design: dose 1 mg/kg, route intravenous; conditions: faeces, read-out: Drug excretion; in short: as §1
[5] = Drug excretion in bile duct-cannulated BCRP knockout Sprague-Dawley rat feces at 1 mg/kg, iv up to 24 hrs; design: dose 1 mg/kg, route intravenous; conditions: faeces, read-out: Drug excretion; in short: as §1
[6] = Drug excretion in bile duct-cannulated MRP2 knockout Sprague-Dawley rat feces at 1 mg/kg, iv up to 24 hrs; design: dose 1 mg/kg, route intravenous; conditions: faeces, read-out: Drug excretion; in short: as §1
[7] = AUC (infinity) in wild-type Sprague-Dawley rat at 5 mg/kg, po by LC-MS/MS analysis; design: time infinity, dose 5 mg/kg, route oral; conditions: plasma
In short: (§2)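 Male Sprague-Dawley rats (knockouts age- and weight-matched to wild type), femoral-artery and vein cannulated, recovered ≥2 days. IV/oral crossover: 1 mg/kg IV bolus on day 0, then after a 3-day washout 5 mg/kg oral gavage in 10 ml/kg 50% Cremophor EL in ethanol. Arterial plasma 0–24 h, protein-precipitated, LC-MS/MS (positive ion, 1–5000 ng/ml). Noncompartmental analysis; n=5–9.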

[8] = AUC (infinity) in MDR1A knockout Sprague-Dawley rat at 5 mg/kg, po by LC-MS/MS analysis; design: time infinity, dose 5 mg/kg, route oral; conditions: plasma
[9] = AUC (infinity) in BCRP knockout Sprague-Dawley rat at 5 mg/kg, po by LC-MS/MS analysis; design: time infinity, dose 5 mg/kg, route oral; conditions: plasma; in short: as §2
[10] = AUC (infinity) in MRP2 knockout Sprague-Dawley rat at 5 mg/kg, po by LC-MS/MS analysis; design: time infinity, dose 5 mg/kg, route oral; conditions: plasma; in short: as §2
[11] = Cmax in wild-type Sprague-Dawley rat at 5 mg/kg, po by LC-MS/MS analysis; design: dose 5 mg/kg, route oral; conditions: in vivo; in short: as §2
[12] = Cmax in MDR1A knockout Sprague-Dawley rat at 5 mg/kg, po by LC-MS/MS analysis; design: dose 5 mg/kg, route oral; conditions: in vivo; in short: as §2
[13] = Cmax in BCRP knockout Sprague-Dawley rat at 5 mg/kg, po by LC-MS/MS analysis; design: dose 5 mg/kg, route oral; conditions: in vivo; in short: as §2
[14] = Cmax in MRP2 knockout Sprague-Dawley rat at 5 mg/kg, po by LC-MS/MS analysis; design: dose 5 mg/kg, route oral; conditions: in vivo; in short: as §2
[15] = Tmax in wild-type Sprague-Dawley rat at 5 mg/kg, po by LC-MS/MS analysis; design: dose 5 mg/kg, route oral; conditions: in vivo; in short: as §2
[16] = Tmax in MDR1A knockout Sprague-Dawley rat at 5 mg/kg, po by LC-MS/MS analysis; design: dose 5 mg/kg, route oral; conditions: in vivo
[17] = Tmax in BCRP knockout Sprague-Dawley rat at 5 mg/kg, po by LC-MS/MS analysis; design: dose 5 mg/kg, route oral; conditions: in vivo; in short: as §2
[18] = Tmax in MRP2 knockout Sprague-Dawley rat at 5 mg/kg, po by LC-MS/MS analysis; design: dose 5 mg/kg, route oral; conditions: in vivo; in short: as §2
[19] = Half life in wild-type Sprague-Dawley rat at 5 mg/kg, po by LC-MS/MS analysis; design: dose 5 mg/kg, route oral; conditions: in vivo; in short: as §2
[20] = Half life in MDR1A knockout Sprague-Dawley rat at 5 mg/kg, po by LC-MS/MS analysis; design: dose 5 mg/kg, route oral; conditions: in vivo; in short: as §2
[21] = Half life in BCRP knockout Sprague-Dawley rat at 5 mg/kg, po by LC-MS/MS analysis; design: dose 5 mg/kg, route oral; conditions: in vivo; in short: as §2
[22] = Half life in MRP2 knockout Sprague-Dawley rat at 5 mg/kg, po by LC-MS/MS analysis; design: dose 5 mg/kg, route oral; conditions: in vivo; in short: as §2
[23] = Oral bioavailability in wild-type Sprague-Dawley rat at 5 mg/kg by LC-MS/MS analysis; conditions: in vivo; in short: as §2
[24] = Oral bioavailability in MDR1A knockout Sprague-Dawley rat at 5 mg/kg by LC-MS/MS analysis; conditions: in vivo
[25] = Oral bioavailability in BCRP knockout Sprague-Dawley rat at 5 mg/kg by LC-MS/MS analysis; conditions: in vivo; in short: as §2
[26] = Oral bioavailability in MRP2 knockout Sprague-Dawley rat at 5 mg/kg by LC-MS/MS analysis; conditions: in vivo; in short: as §2

## CC(=O)O[C@H]1C(=O)[C@@]2(C)[C@H]([C@H](OC(=O)c3ccccc3)[C@]3(O)C[C@H](OC(=O)[C@H](O)[C@@H](NC(=O)c4ccccc4)c4ccccc4)C(C)=C1C3(C)C)[C@]1(OC(C)=O)CO[C@@H]1C[C@@H]2O [PACLITAXEL]
[1]
  Vd: 28.6 L/kg
[2]
  dose excreted at 24 h: 0.5%
[3]
  dose excreted at 24 h: 2.3%
[4]
  dose excreted at 24 h: 0.21%
[5]
  dose excreted at 24 h: 1%
[6]
  dose excreted at 24 h: 2.8%
[7]
  AUC(0-inf): 88 ng·h/mL
[8]
  AUC(0-inf): 746 ng·h/mL
[9]
  AUC(0-inf): 113 ng·h/mL
[10]
  AUC(0-inf): 622 ng·h/mL
[11]
  Cmax: 30 ng/mL
[12]
  Cmax: 145 ng/mL
[13]
  Cmax: 40 ng/mL
[14]
  Cmax: 151 ng/mL
[15]
  Tmax: 0.8 h
[16]
  Tmax: 1.2 h
[17]
  Tmax: 0.9 h
[18]
  Tmax: 0.9 h
[19]
  half-life: 4.4 h
[20]
  half-life: 10 h
[21]
  half-life: 5.3 h
[22]
  half-life: 9.4 h
[23]
  bioavailability: 12%
[24]
  bioavailability: 47%
[25]
  bioavailability: 13%
[26]
  bioavailability: 27%

Source: ChEMBL document CHEMBL3526049 (Drug Metab Dispos, 2012)
